Legend:
[1] = tested on: Tg(fli1:EGFP) zebrafish embryos; assay: Zebrafish embryo in vivo angiogenesis assay
[2] = target: P-gp (Homo sapiens, UniProt P08183); assay: Calcein-AM assay by flow cytometry in CEM/ADR5000 cells; conditions: CCRF-CEM and CEM/ADR5000 cells, result in words
[3] = target: P-gp expressed in porcine capillaries (Sus scrofa, UniProt K7GMM7); assay: NBD-CSA transport in porcine brain capillaries; format: cell-based; conditions: confocal microscopy, result in words
How it was run: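 Porcine brain capillaries incubated with test compound and the fluorescent P-gp substrate NBD-CSA. Transport into the capillary lumen imaged by confocal microscopy (transmitted light, fluorescence, overlay) and quantified by fluorospectrometry. Negative-control capillaries stained with NBD-CSA only, same time course.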

P-gp, sequence (P08183 whole entry): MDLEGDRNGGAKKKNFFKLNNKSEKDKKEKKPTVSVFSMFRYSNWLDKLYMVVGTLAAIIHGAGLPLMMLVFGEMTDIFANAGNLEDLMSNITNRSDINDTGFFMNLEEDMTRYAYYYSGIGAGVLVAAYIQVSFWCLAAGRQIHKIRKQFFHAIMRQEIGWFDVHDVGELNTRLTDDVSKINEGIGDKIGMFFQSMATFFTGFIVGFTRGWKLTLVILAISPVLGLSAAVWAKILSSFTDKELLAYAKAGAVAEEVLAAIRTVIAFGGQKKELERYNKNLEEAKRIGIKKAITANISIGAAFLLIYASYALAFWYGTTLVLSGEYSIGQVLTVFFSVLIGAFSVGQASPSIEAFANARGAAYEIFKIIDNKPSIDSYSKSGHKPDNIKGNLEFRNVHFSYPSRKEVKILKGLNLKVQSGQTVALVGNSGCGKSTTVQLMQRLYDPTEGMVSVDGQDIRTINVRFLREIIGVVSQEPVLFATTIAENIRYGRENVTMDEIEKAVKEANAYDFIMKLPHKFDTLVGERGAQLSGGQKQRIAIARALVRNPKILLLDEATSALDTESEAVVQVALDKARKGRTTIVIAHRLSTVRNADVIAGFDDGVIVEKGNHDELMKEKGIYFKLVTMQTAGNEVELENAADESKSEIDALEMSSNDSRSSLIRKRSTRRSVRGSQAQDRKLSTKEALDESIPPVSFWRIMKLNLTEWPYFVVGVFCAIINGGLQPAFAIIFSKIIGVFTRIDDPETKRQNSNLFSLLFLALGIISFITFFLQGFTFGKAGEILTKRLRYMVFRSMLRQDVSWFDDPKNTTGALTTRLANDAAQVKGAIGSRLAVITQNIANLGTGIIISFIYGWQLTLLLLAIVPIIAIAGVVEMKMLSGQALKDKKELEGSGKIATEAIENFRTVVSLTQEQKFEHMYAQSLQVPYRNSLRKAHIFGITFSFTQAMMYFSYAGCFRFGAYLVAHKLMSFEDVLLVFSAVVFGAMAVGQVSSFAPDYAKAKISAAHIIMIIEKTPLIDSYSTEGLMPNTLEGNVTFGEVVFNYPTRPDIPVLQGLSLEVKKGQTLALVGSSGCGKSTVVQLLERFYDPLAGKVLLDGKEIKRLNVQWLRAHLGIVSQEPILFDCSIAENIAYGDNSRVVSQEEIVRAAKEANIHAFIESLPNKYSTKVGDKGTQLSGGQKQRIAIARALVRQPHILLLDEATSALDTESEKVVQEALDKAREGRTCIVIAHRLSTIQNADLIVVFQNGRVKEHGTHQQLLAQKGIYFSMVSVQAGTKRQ
P-gp expressed in porcine capillaries, sequence (K7GMM7 1-1248): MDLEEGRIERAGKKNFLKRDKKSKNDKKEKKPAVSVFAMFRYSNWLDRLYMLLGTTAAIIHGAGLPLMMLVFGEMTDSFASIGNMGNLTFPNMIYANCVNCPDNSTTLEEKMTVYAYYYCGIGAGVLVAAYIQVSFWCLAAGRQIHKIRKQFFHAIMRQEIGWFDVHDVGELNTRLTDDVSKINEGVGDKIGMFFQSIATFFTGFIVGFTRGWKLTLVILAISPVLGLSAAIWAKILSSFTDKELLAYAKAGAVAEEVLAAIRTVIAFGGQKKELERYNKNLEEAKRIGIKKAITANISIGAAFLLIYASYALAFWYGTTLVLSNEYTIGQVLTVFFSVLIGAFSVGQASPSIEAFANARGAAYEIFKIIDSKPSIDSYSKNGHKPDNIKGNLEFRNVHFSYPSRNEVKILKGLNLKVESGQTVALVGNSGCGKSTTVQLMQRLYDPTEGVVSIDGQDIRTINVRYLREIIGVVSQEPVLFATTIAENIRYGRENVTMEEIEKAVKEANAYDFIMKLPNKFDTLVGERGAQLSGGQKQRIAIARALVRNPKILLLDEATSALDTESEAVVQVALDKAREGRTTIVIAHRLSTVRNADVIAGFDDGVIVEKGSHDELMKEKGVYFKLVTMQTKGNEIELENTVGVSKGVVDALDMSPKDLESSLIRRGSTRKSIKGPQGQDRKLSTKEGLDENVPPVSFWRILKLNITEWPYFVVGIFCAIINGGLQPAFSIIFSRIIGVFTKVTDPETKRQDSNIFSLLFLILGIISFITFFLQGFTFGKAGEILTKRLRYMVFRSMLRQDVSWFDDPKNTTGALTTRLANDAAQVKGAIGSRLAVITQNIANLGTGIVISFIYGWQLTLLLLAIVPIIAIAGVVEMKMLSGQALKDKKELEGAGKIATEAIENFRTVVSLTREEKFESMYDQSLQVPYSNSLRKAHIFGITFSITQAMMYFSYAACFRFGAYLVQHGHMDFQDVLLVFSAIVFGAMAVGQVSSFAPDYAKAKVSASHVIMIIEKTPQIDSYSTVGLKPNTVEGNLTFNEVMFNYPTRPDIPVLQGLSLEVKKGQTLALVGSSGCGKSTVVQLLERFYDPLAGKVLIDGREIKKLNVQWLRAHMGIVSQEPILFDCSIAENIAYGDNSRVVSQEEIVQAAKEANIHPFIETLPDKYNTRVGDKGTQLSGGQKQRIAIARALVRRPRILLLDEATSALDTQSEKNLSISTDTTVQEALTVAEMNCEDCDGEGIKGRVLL

C[C@H]1[C@H](OC(=O)CCC(=O)O)O[C@@H]2O[C@@]3(C)CC[C@H]4[C@H](C)CC[C@@H]1[C@@]24OO3 [Artesunate, artesunate]
Dead = number of dead embryos up to 48 hpf ([1]; 25 μg/ml, N=20 embryos): 1 | Dead = number of dead embryos up to 48 hpf ([1]; 50 μg/ml, N=20 embryos): 1 | Dead = number of dead embryos up to 48 hpf ([1]; 100 μg/ml, N=20 embryos): 1 | Dead = number of dead embryos up to 48 hpf ([1]; 200 μg/ml, N=10 embryos): 1 | Anti-angiogenic effect ([1]; overall assessment over the dose range, result in words): dose-dependent anti-angiogenic effects | P-gp inhibition (calcein accumulation) [2]: do not act as P-gp inhibitors

C[C@@H]1CC[C@H]2[C@@H](C)C(=O)O[C@@H]3O[C@@]4(C)CC[C@@H]1[C@]32OO4 [Compound 1, artemisinin]
P-gp inhibition (calcein accumulation) [2]: do not act as P-gp inhibitors

CC1=CO[C@@H]2O[C@@]3(C)CC[C@H]4[C@H](C)CC[C@@H]1[C@@]24OO3 [Compound 4, anhydrodihydroartemisinin]
Dead = number of dead embryos up to 48 hpf ([1]; 50 μg/ml, N=10 embryos): 2 | Dead = number of dead embryos up to 48 hpf ([1]; 75 μg/ml, N=10 embryos): 5

C/C=C/C[C@@H](C)C(=O)[C@H]1C(=O)N[C@@H](C(C)C)C(=O)N(C)CC(=O)N(C)[C@@H](CC(C)C)C(=O)N[C@@H](C(C)C)C(=O)N(C)[C@@H](CC(C)C)C(=O)N[C@@H](C)C(=O)N[C@H](C)C(=O)N(C)[C@@H](CC(C)C)C(=O)N(C)[C@@H](CC(C)C)C(=O)N(C)[C@@H](C(C)C)C(=O)N1C [PSC-833]
Inhibition of luminal P-gp (NBD-CSA transport) [3]: inhibited

Cc1cc(C)c(/C=C2\C(=O)Nc3ccccc32)[nH]1 [SU5416]
Formation of ISVs at 28 hpf ([1]; 10 μg/ml, 28 hpf, result in words): completely blocked formation of ISVs | ISV sprouting at 48 hpf ([1]; 10 μg/ml, 48 hpf, compared to control embryos, result in words): sprouted only minimally | Heart rate ([1]; 10 μg/ml, result in words): not affected | Oedema ([1]; 10 μg/ml, result in words): rarely observed

Reference: paper PMC3822625 (Journal of Cellular and Molecular Medicine, 2010)
